# ChEMBL document CHEMBL1122914, “Synthesis and biological activity of pentapeptide analogues of the potent angiotensin converting enzyme inhibitor 5(S)-benzamido-4-oxo-6-phenylhexanoyl-L-proline” (J Med Chem, 1985)
# How the values were obtained:
# Type in all cases: functional
# [1] = Percent recovery of compound in rats over 24 hr when administered orally at a dose of 4.3 mg, 4.09(uCi); and activity calculated from bile of rats at time (5-6 h)
# In short: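 Adult male Sprague-Dawley rats were fasted overnight, with chow and water otherwise ad libitum. The tritiated proline-4-labelled analogue was given orally in dilute NaHCO3. Bile was collected at timed intervals and urine over 24 h. Aliquots were counted by liquid scintillation, with quench correction by automatic external standardization and a quench curve. Recovery was expressed as percent of the dosed radioactivity.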
# Rattus norvegicus [2] = test: Compound was evaluated for change in blood pressure value in hypertensive rats by peroral administration at a dose of 6.4 mg/kg at 8 hr; settings: route oral
# In short: (§1)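 One-clip/two-kidney renal hypertension was induced with a silver clip on the left renal artery, leaving the other kidney intact. Several weeks later, rats were cannulated and those with mean pressure above 160 mmHg were used. Four conscious rats per compound received an oral dose in 0.25% methylcellulose (5 mL/kg), and two received vehicle only. Mean aortic pressure was read before dosing, hourly for 8 h, and at 24 h.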
# Rattus norvegicus [3] = test: Compound was evaluated for its base line value in hypertensive rats by peroral administration at a dose of 6.4 mg/kg; settings: route oral; in short: as §1
# Rattus norvegicus [4] = test: Compound was evaluated for maximum effect in hypertensive rats by peroral administration at a dose of 6.4 mg/kg; settings: route oral; in short: as §1
# Rattus norvegicus [5] = test: Compound was evaluated for its base line value on hypertensive rats by peroral administration at a dose of 3.0 mg/kg; settings: route oral
# Rattus norvegicus [6] = test: Compound was evaluated for its maximum effect value on hypertensive rats by peroral administration at a dose of 3.0 mg/kg; settings: route oral
# Rattus norvegicus [7] = test: Compound was evaluated for itschange in blood pressure value on hypertensive rats by peroral administration at a dose of 3.0 mg/kgat 4 hr; settings: dose 3 mg/kg; route oral; in short: as §1
# Rattus norvegicus [8] = test: Compound was evaluated for its maximum effect value on hypertensive rats by peroral administration at a dose of 30 mg/kg; settings: route oral
# Rattus norvegicus [9] = test: Compound was evaluated for itschange in blood pressure value on hypertensive rats by peroral administration at a dose of 30 mg/kg at 8 hr; settings: route oral
# Rattus norvegicus [10] = test: Compound was evaluated for its base line value on hypertensive rats by peroral administration at a dose of 30 mg/kg; settings: route oral
# Rattus norvegicus [11] = test: Compound was evaluated for change in blood pressure in hypertensive rats by peroral administration at a dose of 3.0 mg/kg at 1 hr; settings: route oral
# Rattus norvegicus [12] = test: Compound was evaluated for maximum effect in hypertensive rats by peroral administration at a dose of 3.0 mg/kg; settings: route oral
smiles,measurement,setting,value
[3H]C1CC(C(=O)O)N(C(=O)CCC(=O)C(Cc2ccccc2)NC(=O)C(CCCCN)NC(=O)C2CCC2)C1 (configuration not stated),Recovered radioactivity,[1],1.42%
CC(CC(=O)C(Cc1ccccc1)NC(=O)C(CCCCN)NC(=O)C1CCC1)C(=O)N1CCCC1C(=O)O.O=C(O)C(F)(F)F (configuration not stated),Mean aortic blood pressure,Rattus norvegicus [2],-5 mmHg
same,Mean aortic blood pressure,Rattus norvegicus [3],186 mmHg
same,Mean aortic blood pressure,Rattus norvegicus [4],181 mmHg
NCCCCC(NC(=O)C1CCC1)C(=O)NC(Cc1ccccc1)C(=O)CCC(=O)N1CCCC1C(=O)O.O=C(O)C(F)(F)F (configuration not stated),Mean aortic blood pressure,Rattus norvegicus [5],195 mmHg
same,Mean aortic blood pressure,Rattus norvegicus [6],173 mmHg
same,Mean aortic blood pressure,Rattus norvegicus [7],-22 mmHg
O=C(N[C@@H](Cc1ccccc1)C(=O)CCC(=O)N1CCC[C@H]1C(=O)O)c1ccccc1,Mean aortic blood pressure,Rattus norvegicus [8],178 mmHg
same,Mean aortic blood pressure,Rattus norvegicus [9],-12 mmHg
same,Mean aortic blood pressure,Rattus norvegicus [10],190 mmHg
C[C@H](CS)C(=O)N1CCC[C@H]1C(=O)O [CAPTOPRIL],Mean aortic blood pressure,Rattus norvegicus [11],-93 mmHg
same,Mean aortic blood pressure,Rattus norvegicus [12],99 mmHg
